Data set [1] is described as follows: Growth inhibition of human THP1 cells. The class given is cell-based. Conditions: THP-1 cells.
For data set [2], the system named is THP-1. In words: Cytotoxicity against human THP1 cells at 10 ug/ml. The format is cell-based.
Data set [3] can be described thus: (§1) Growth inhibition of human PANC1 cells by MTT assay. The note with it: PANC-1 cells. The class given is cell-based, PANC-1. In short, it runs like this:
(§2)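 Human cancer cell lines were exposed in vitro to a range of compound concentrations. Viability was read by MTT colorimetric assay, and GI50 and GI90 were derived from the concentration series.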
(Tetrazolium assays rely on reduction of a dye to a coloured formazan, in cell work by metabolically active cells.)

In the next data set the test system is PANC-1. Described as §1. The note with it: panc-1. The class given is cell-based. In short, it runs like this: as §2
Data set [4] concerns Mycobacterium tuberculosis. In words: Antitubercular activity against dormant stage of Mycobacterium tuberculosis H37Ra ATCC 25177 infected in human THP1 cells by nitrate reductase assay. The format is functional, organism-based. The note with it: for MIC90: H37Ra ATCC 25177; for IC50: H37Ra ATCC 25177, THP-1.
For data set [5], the system named is Mycobacterium tuberculosis. In words: Antitubercular activity against dormant stage of Mycobacterium tuberculosis H37Ra ATCC 25177 assessed as growth inhibition at 10 ug/ml after 12 days by XRMA relative to control. The class given is functional. The note with it: H37Ra ATCC 25177, 288 h.
The test system of data set [6] is Mycobacterium tuberculosis. In words: Antitubercular activity against dormant stage of Mycobacterium tuberculosis H37Ra ATCC 25177 after 12 days by XRMA. The note with it: H37Ra ATCC 25177, 288 h. The class given is functional, organism-based. In short, it runs like this:
(§3)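 MIC against dormant-stage bacilli, read out by XTT reduction menadione assay (XRMA), with rifampicin MIC determined the same way as reference.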

The subject of data set [7] is Mycobacterium tuberculosis. As to the kind of experiment: Antitubercular activity against dormant stage of Mycobacterium tuberculosis H37Ra ATCC 25177 assessed as growth inhibition at 30 ug/ml after 12 days by XRMA relative to control. The class given is functional. Conditions: H37Ra ATCC 25177, 288 h.
For another data set, the system named is HeLa. As to the kind of experiment: (§4) Growth inhibition of human HeLa cells by MTT assay. The class given is cell-based. Conditions: hela. In short, it runs like this: as §2
Data set [8] can be described thus: as §4. The format is cell-based. Conditions: HeLa cells. In short, it runs like this: as §2
Data set [9] concerns THP-1. In words: Cytotoxicity against human THP1 cells at 3 ug/ml. The class given is cell-based.
Data set [10] relates to Mycobacterium tuberculosis. As to the kind of experiment: Antitubercular activity against dormant stage of Mycobacterium tuberculosis H37Ra ATCC 25177 assessed as growth inhibition at 3 ug/ml after 12 days by XRMA relative to control. Conditions: H37Ra ATCC 25177, 288 h. The format is functional.
Data set [11] concerns Mycobacterium tuberculosis. As to the kind of experiment: Antitubercular activity against dormant stage of Mycobacterium tuberculosis H37Ra ATCC 25177 by two fold dilution technique. The format is functional. In short, it runs like this: as §3
Another data set has as its system A549. As to the kind of experiment: (§5) Growth inhibition of human A549 cells by MTT assay. The format is cell-based. The note with it: a549. The essentials: as §2
Data set [12] in a line: as §5. The class given is cell-based. The note with it: A549 cells. In short, it runs like this: as §2
Data set [13] concerns THP-1. In words: Cytotoxicity against human THP1 cells at 30 ug/ml. The class given is cell-based.

Values after ≈ are worked out from the molar mass of the structure shown.

In general, GI50 refers to the concentration at which growth is held to half of that of the control. A higher GI50 goes with less potent growth inhibition. What is called MIC90 is an inhibitory concentration at the 90% level, which refers to growth in some studies and to a panel of isolates in others. A lower MIC90 goes with greater potency. Broadly, the IC50 is the point on the concentration scale where inhibition reaches its midpoint. The term inhibition denotes the share of the control response that was lost under treatment. Turning to `Cc1nc(C)c(-c2nn(-c3ccc(F)cc3)cc2C2CC(c3cc(Br)ccc3O)=NN2)s1` (stereo unspecified), the GI50 in data set [1] is more than 30 µg/mL; in data set [3] it was 76.4 µg/mL (≈ 149 µM); in data set [8], 21.6 µg/mL (≈ 42.2 µM); in data set [12], 81.4 µg/mL (≈ 159 µM). Further, the Activity is listed as 14.69% with THP-1 [2], 13.91% with THP-1 [9] and 19.51% in the data set with THP-1 [13]. The GI90 with PANC-1 was found to be 115.65 µg/mL (≈ 226 µM); in the data set with HeLa, 43.11 µg/mL (≈ 84.1 µM); in the data set on A549, 154.68 µg/mL (≈ 302 µM). The MIC90 is 2.95 µM (≈ 1.51 µg/mL) in data set [4] and 5.79 µM (≈ 2.97 µg/mL) in [11]. Also, the 50% inhibitory concentration (IC50) in [4] amounted to 410 nM; in data set [6], 310 nM. Moreover, the inhibition at 10 µg/mL in data set [5] stood at 75.5%. In data set [7], the inhibition at 30 µg/mL stood at 88.2%. In data set [10], the inhibition at 3 µg/mL is 42.5%.
Take `Cc1nc(C)c(-c2nn(-c3ccc(F)cc3)cc2-c2cc(=O)c3cc(Cl)c(C)cc3o2)s1`: the 50% growth inhibitory concentration (GI50) in [1] is more than 30 µg/mL; in data set [3] it was more than 250 µg/mL; in [8], 16.7 µg/mL (≈ 35.8 µM); in data set [12] it was more than 250 µg/mL. Further, the figures for the Activity with THP-1 [2], with THP-1 [9] and with THP-1 [13] were 16.62%, 12.82% and 24.65%, respectively. Moreover, the GI90 in the data set on PANC-1 is more than 250 µg/mL; in the data set with HeLa, 53.48 µg/mL (≈ 115 µM); with A549, more than 250 µg/mL. Further, the figures for the MIC90 in data set [4] and in data set [11] were 2.94 µM (≈ 1.37 µg/mL) and 3.69 µM (≈ 1.72 µg/mL), respectively. Moreover, the values for the half-inhibitory concentration (IC50) in [4] and in data set [6] were 670 nM and 1670 nM, respectively. In addition, the inhibition at 10 µg/mL in [5] worked out at 23.2%. Moreover, in [7], the inhibition at 30 µg/mL came to 93.7%. Besides, the inhibition at 3 µg/mL in data set [10] was determined as 53.5%.
For `Cc1nc(C)c(-c2nn(-c3ccc(F)cc3)cc2C2CC(c3cc(Cl)ccc3O)=NN2)s1` (stereo unspecified), the concentration for 50% growth inhibition (GI50) in [1] was more than 30 µg/mL; in data set [3] it was more than 250 µg/mL; in data set [8] it was more than 250 µg/mL; in data set [12] it was more than 250 µg/mL. For the same compound, the Activity amounted to 11.51% with THP-1 [2], 7.09% in the data set on THP-1 [9] and 17.04% in the data set with THP-1 [13]. The GI90 in the data set on PANC-1, in the data set with HeLa and with A549 was more than 250 µg/mL throughout. Besides, the MIC90 in data set [4] was 1.5 µM (≈ 0.702 µg/mL); in data set [11] it was 2.48 µM (≈ 1.16 µg/mL). Moreover, the results for the IC50 in data set [4] and in data set [6] were 360 nM and 60 nM, respectively. In data set [5], the inhibition at 10 µg/mL is 79.7%. Also, the inhibition at 30 µg/mL in data set [7] is 97.2%. Besides, the inhibition at 3 µg/mL in data set [10] worked out at 41.6%.

These data come from ChEMBL document CHEMBL4392833, “Thiazolyl-pyrazole derivatives as potential antimycobacterial agents” (Bioorg Med Chem Lett, 2019).
